Molecules are shown by their SMILES. Active and inactive are the calls of the source. The calls are words filed in the database; no cut-off is given here.

Data on 5 compounds can be found in ChEMBL document CHEMBL5335788, “Synthesis and evaluation of aromatic BDSF bioisosteres on biofilm formation and colistin sensitivity in pathogenic bacteria” (Eur J Med Chem, 2023).

Series [1] has as its system Burkholderia multivorans. Briefly: Potentiation of colistin-induced antibacterial activity against Burkholderia multivorans B10 assessed as colistin MIC at 50 uM incubated for 20 hrs by susceptibility testing (Rvb > 128 ug/ml). Format: functional. In short, it runs like this: (§1)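 Colistin MIC by broth microdilution in cation-adjusted Mueller-Hinton broth, log-phase cells at final 5×10^5 cfu/mL. Two-fold colistin dilutions in duplicate with sulfonamide at final 0.05 mM (from 10 mM DMSO stock); 20 h at 37 °C. OD550 read. MIC taken as the lowest colistin level reducing growth ≥80% versus growth control. At least two replicates.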

Series [2] deals with Acinetobacter baumannii. Put plainly: Antimicrobial activity against Acinetobacter baumannii ATCC 15308 assessed as microbial growth inhibition at 50 uM incubated for 20 hrs by broth microdilution method. Format: functional, organism-based. In short, it runs like this:
(§2)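 Overnight cultures in cation-adjusted Mueller-Hinton broth, subcultured 1:100; log-phase cells at final 1×10^5 cfu/mL exposed to sulfonamide at final 0.05 mM (from 10 mM DMSO stock) for 20 h at 37 °C. OD550 read after shaking. Growth expressed as percent of 0.5% DMSO control wells. Screened at least twice.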
A general note: In broth dilution the organism is exposed to a series of concentrations in liquid medium.

In series [3] the test system is Escherichia coli. Briefly: Antimicrobial activity against Escherichia coli ATCC 9637 assessed as microbial growth inhibition at 50 uM incubated for 20 hrs by broth microdilution method. The series is classed as functional, organism-based. The gist of the method: as §2
For series [4], the system named is Pseudomonas aeruginosa. Put plainly: Antimicrobial activity against Pseudomonas aeruginosa PAO1 assessed as microbial growth inhibition at 50 uM incubated for 20 hrs by broth microdilution method. Format: functional, organism-based. In short, it runs like this: as §2
The subject of series [5] is Pseudomonas aeruginosa. Put plainly: Inhibition of biofilm formation in Pseudomonas aeruginosa PAO1 at 0.05 mM incubated for 24 hrs by crystal violet method. Format: functional, organism-based. The gist of the method:
(§3)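 Crystal violet assay in LB: log-phase bacteria at final 1×10^5 cfu/mL with sulfonamide at final 0.05 mM, 24 h at 37 °C. Biomass read at OD620, then wells washed, biofilm heat-fixed 65 °C 15 min, stained 0.1% crystal violet 15 min, dye eluted in 30% acetic acid, OD550 read. Neat DMSO control taken as 100%. Duplicates, at least two independent experiments; one-way ANOVA.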

Series [6] relates to Stenotrophomonas maltophilia. Briefly: Inhibition of biofilm formation in Stenotrophomonas maltophilia K279a clinical isolate of rpf-1 subpopulation at 0.05 mM incubated for 24 hrs by crystal violet method. The series is classed as functional, organism-based. In short, it runs like this:
as §3

In series [7] the test system is Acinetobacter baumannii. Put plainly: Potentiation of colistin-induced antibacterial activity against Acinetobacter baumannii ATCC 15308 assessed as colistin MIC at 50 uM incubated for 20 hrs by susceptibility testing (reference value: 0.25 to 0.5 ug/ml). The series is classed as functional. In short, it runs like this: as §1
Series [8] has as its system Escherichia coli. Put plainly: Potentiation of colistin-induced antibacterial activity against Escherichia coli ATCC 9637 assessed as colistin MIC at 50 uM incubated for 20 hrs by susceptibility testing (reference value: 0.125 to 0.25 ug/ml). The series is classed as functional. The gist of the method: as §1
Series [9] relates to Burkholderia cepacia. Briefly: Potentiation of colistin-induced antibacterial activity against Burkholderia cepacia R6193 assessed as colistin MIC at 50 uM incubated for 20 hrs by susceptibility testing (Rvb > 256 ug/ml). Format: functional. In short, it runs like this:
as §1

The subject of series [10] is Burkholderia cenocepacia. Briefly: Potentiation of colistin-induced antibacterial activity against Burkholderia cenocepacia 289 assessed as colistin MIC at 50 uM incubated for 20 hrs by susceptibility testing (Rvb > 256 ug/ml). The series is classed as functional. In short, it runs like this:
as §1

For series [11], the system named is Pseudomonas aeruginosa. Briefly: Potentiation of colistin-induced antibacterial activity against Pseudomonas aeruginosa assessed as colistin MIC at 50 uM incubated for 20 hrs by susceptibility testing (reference value: 1 to 2 ug/ml). The series is classed as functional. The gist of the method:
as §1

Series [12] relates to Stenotrophomonas maltophilia. Put plainly: Potentiation of colistin-induced antibacterial activity against Stenotrophomonas maltophilia K279a assessed as colistin MIC at 50 uM incubated for 20 hrs by susceptibility testing (reference value: 2 to 8 ug/ml). The series is classed as functional. In short, it runs like this:
as §1

The nature of series [13]: Toxicity in Galleria mellonella larva assessed as larval survival at 50 uM.
Series [14] concerns Burkholderia multivorans. Put plainly: Inhibition of biofilm formation in Burkholderia multivorans B10 at 0.05 mM incubated for 24 hrs by crystal violet method relative to control. To be noted: B10, 24 h. Format: functional. In short, it runs like this: as §3
Series [15] deals with Stenotrophomonas maltophilia. Put plainly: Potentiation of colistin-induced antibacterial activity against Stenotrophomonas maltophilia K279a infected in Galleria mellonella larva at 50 uM. The series is classed as functional, organism-based. The gist of the method: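 Larvae 300–400 mg, at least 15 per group, infected in last proleg with 1×10^4 cfu S. maltophilia K279a in PBS. After 60 min at 37 °C, chilled 15 min on ice, then injected with 5 μL PBS holding colistin at final 0.5 μg/mL, sulfonamide at final 50 μM, or both; 0.5% DMSO vehicle control. Kept at 37 °C, survival scored every 24 h for Kaplan-Meier curves. At least two larval batches.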

The nature of series [16]: Toxicity in Galleria mellonella larva assessed as larval survival at 50 uM in presence of colistin.
For series [17], the system named is Acinetobacter baumannii. Put plainly: Inhibition of biofilm formation in Acinetobacter baumannii ATCC 15308 at 0.05 mM incubated for 24 hrs by crystal violet method relative to control. Format: functional. To be noted: ATCC 15308, 24 h. The gist of the method:
as §3

Series [18] has as its system Escherichia coli. Briefly: Inhibition of biofilm formation in Escherichia coli ATCC 9637 at 0.05 mM incubated for 24 hrs by crystal violet method relative to control. To be noted: ATCC 9637, 24 h. Format: functional. The gist of the method:
as §3

For series [19], the system named is Burkholderia cepacia. Briefly: Inhibition of biofilm formation in Burkholderia cepacia R6193 clinical isolate at 0.05 mM incubated for 24 hrs by crystal violet method. Format: functional, organism-based. The gist of the method: as §3
Series [20] concerns Stenotrophomonas maltophilia. Put plainly: Antimicrobial activity against Stenotrophomonas maltophilia K279a assessed as microbial growth inhibition at 50 uM incubated for 20 hrs by broth microdilution method. The series is classed as functional, organism-based. In short, it runs like this: as §2
Series [21] has as its system Burkholderia multivorans. Put plainly: Antimicrobial activity against Burkholderia multivorans B10 assessed as microbial growth inhibition at 50 uM incubated for 20 hrs by broth microdilution method. Format: functional, organism-based. The gist of the method: as §2

For `CCCCCCCCCc1ccccc1C(=O)NS(C)(=O)=O`, the MIC in series [1] is above 128 µg/mL; in [7], 0.125 µg/mL; in series [8], 0.125 µg/mL; in [9], above 256 µg/mL; in series [10], above 256 µg/mL; in series [11] it was 1 µg/mL. Also, the MIC in series [12] was determined as 0.5 µg/mL. Further, the “growth inhibition (GI)” value in series [2], in series [3] and in series [4] was “inactive” each time. Besides, the inhibition result in series [5] and in series [6] was “inactive” each time. Moreover, in series [13], the Activity result is “Non-Toxic”.

In the case of `CCCCCCCCCc1ccccc1C(=O)NS(=O)(=O)C(C)(C)C`, the MIC is above 128 µg/mL in series [1]; 0.25 µg/mL in series [7]; 0.5 µg/mL in [8]; above 256 µg/mL in series [9]; above 256 µg/mL in [10]; 1 µg/mL in series [11]. In series [12], the MIC is 0.5 µg/mL. The “growth inhibition (GI)” value in [2], in series [3] and in [4] was “inactive” throughout. This compound also gave an inhibition at 50 µM in [14] above 35%. Moreover, the inhibition result in [5] and in series [6] was “inactive” in each case. Besides, the Activity entry in [13] and in series [16] was “Non-Toxic” each time. In addition, the outcome in [15] was Active.

As to `CCCCCCCCCc1ccccc1C(=O)NS(=O)(=O)c1ccc(Br)cc1`, the minimal inhibitory concentration (MIC) is above 128 µg/mL in series [1]; 2 µg/mL in [7]; above 1 µg/mL in [8]; above 256 µg/mL in [9]; above 256 µg/mL in series [10]; 8 µg/mL in series [11]. The MIC in series [12] was found to be 2 µg/mL. Further, the “growth inhibition (GI)” value in series [2], in series [3] and in [4] was “inactive” each time. The results for the inhibition at 50 µM in [17], in series [18] and in series [14] were 8%, above 59% and 31%, respectively. In addition, the inhibition entry in [19], in series [5] and in series [6] was “inactive” in each case.

With `CCCCCCCCCc1ccccc1C(=O)NS(=O)(=O)c1ccc(I)cc1`, the MIC in [1] is above 128 µg/mL; in [7], 2 µg/mL; in [8], above 1 µg/mL; in [9], above 256 µg/mL; in series [10], above 256 µg/mL; in series [11] it was 8 µg/mL. Moreover, the MIC in series [12] came out at 4 µg/mL. The “growth inhibition (GI)” value in series [2], in series [3] and in series [4] was “inactive” in each case. Also, the “growth inhibition (GI)” value in [20] and in series [21] was “Active” throughout. Besides, the inhibition at 50 µM in series [18] was determined as 68%; in [14], 35%. The inhibition result in series [5] and in series [6] was “inactive” each time. Moreover, the Activity entry in series [13] is listed as “Non-Toxic”.

For `CCCCCCCCCc1ccccc1C(=O)NS(=O)(=O)c1cccc(Br)c1`, the MIC in series [1] is above 128 µg/mL; in series [7] it was 1 µg/mL; in series [8] it was above 1 µg/mL; in series [9], above 256 µg/mL; in series [10], above 256 µg/mL; in [11], 4 µg/mL. Also, the MIC in [12] came to 4 µg/mL. Besides, the “growth inhibition (GI)” value in series [2], in series [3] and in series [4] was “inactive” in each case. Also, in [20], the “growth inhibition (GI)” value was “Active”. For the same compound, the inhibition at 50 µM in series [17] was determined as 1.5%; in [18], 63%; in series [14], 41%. Besides, the inhibition entry in series [19], in series [5] and in series [6] was “inactive” throughout. For the same compound, the Activity entry in [13] is reported as “Non-Toxic”.

Usually MIC stands for the lowest concentration found to suppress growth. In general, inhibition refers to the drop in the measured response relative to a control, in per cent.
